Experimental data gathered from unrelated publications.
Protocols differ between the studies behind these lines. pIC50, pKd: −log10 of the molar value.
KIT: Mast/stem cell growth factor receptor Kit (KIT, Homo sapiens, UniProt P10721)

| SMILES | target | read-out | mode | technique | measurement | value |
| --- | --- | --- | --- | --- | --- | --- |
| Cc1ccc(NC(=O)c2ccc(CN3CCS(=N)(=O)CC3)cc2)cc1Nc1nccc(-c2cccnc2)n1 | KIT | binding |  | competition with immobilised ligand | pKd | 7.96 |
| CNC(=O)c1cc2c(Oc3ccc(NC(=O)C4(C(=O)Nc5ccc(F)cc5)CC4)cc3)ccnc2cc1OC | Mast/stem cell growth factor receptor Kit (KIT, Homo sapiens, UniProt P10721, V560G) | enzyme activity | inhibitor | radiometric | pIC50 | 7.82 |
| C=CC(=O)Nc1cccc(CN2C(=O)N(c3c(Cl)c(OC)cc(OC)c3Cl)Cc3cnc(NCCCCN(CC)CC)nc32)c1 | KIT | binding |  | competition with immobilised ligand | pKd | 6.38 |
| CCN1CCN(Cc2ccc(C(=O)Nc3ccc(C)c(Oc4ccc5c(c4)CC(=O)N5)c3)cc2C(F)(F)F)CC1 | KIT | enzyme activity | inhibitor |  | pIC50 | < 5.00 |
| COc1ccc2c(Oc3ccc4c(C(=O)Nc5ccccc5N)cccc4c3)ccnc2c1 | KIT | enzyme activity | inhibitor |  | pIC50 | 8.40 |
| CN1CCN(c2ccc(Nc3ncc4cc(C#N)c(=O)n(C5CCCC5)c4n3)cc2)CC1 | KIT | enzyme activity | inhibitor |  | pIC50 | 7.38 |
| CN(C)c1ccc(C=C2C(=O)Nc3ccccc32)cc1 | KIT | enzyme activity | inhibitor | radiometric | pIC50 | 7.08 |
| Cc1cnc(-c2ccc(-c3ccc(NC(=O)Nc4c(F)cc(F)cc4F)cc3F)c3c2C(=O)NC3)[nH]1 | KIT | enzyme activity | inhibitor |  | pIC50 | 7.53 |
